The text below walks through data of ChEMBL document CHEMBL3044834, “Novel protoporphyrinogen oxidase inhibitors: 3H-pyrazolo[3,4-d][1,2,3]triazin-4-one derivatives” (J Agric Food Chem, 2008).

Assay [1] deals with Echinochloa crus-galli. Kind of assay: Herbicidal activity against Echinochloa crus-galli (barnyard grass) assessed as inhibition of fresh weed plant weight at 93.75 g/ha using pre-emergence treatment protocol. The class given is functional.
Assay [2] concerns Amaranthus retroflexus. In words: Herbicidal activity against Amaranthus retroflexus assessed as inhibition of fresh weed plant weight at 45 g/ha using pre-emergence treatment protocol. Format: functional.
Assay [3] has as its system Amaranthus retroflexus. Kind of assay: Herbicidal activity against Amaranthus retroflexus assessed as inhibition of fresh weed plant weight at 93.75 g/ha using pre-emergence treatment protocol. Format: functional.
Assay [4] concerns the target T1, Protoporphyrinogen IX oxidase (Zea mays, UniProt Q9M629).
T1 sequence (Q9M629 whole entry): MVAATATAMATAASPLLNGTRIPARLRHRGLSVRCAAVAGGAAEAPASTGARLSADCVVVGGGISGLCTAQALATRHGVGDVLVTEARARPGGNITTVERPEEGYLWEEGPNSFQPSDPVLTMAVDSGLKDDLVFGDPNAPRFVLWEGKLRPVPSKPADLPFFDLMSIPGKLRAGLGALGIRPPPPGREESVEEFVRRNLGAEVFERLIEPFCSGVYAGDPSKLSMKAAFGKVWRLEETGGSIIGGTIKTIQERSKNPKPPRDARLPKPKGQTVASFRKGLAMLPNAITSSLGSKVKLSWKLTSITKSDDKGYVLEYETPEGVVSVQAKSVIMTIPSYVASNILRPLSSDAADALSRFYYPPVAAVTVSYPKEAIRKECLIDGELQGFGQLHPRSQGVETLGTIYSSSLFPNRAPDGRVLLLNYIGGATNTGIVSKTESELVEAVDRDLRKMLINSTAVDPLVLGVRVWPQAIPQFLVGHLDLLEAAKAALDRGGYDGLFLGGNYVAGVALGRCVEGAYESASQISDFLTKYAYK
In words: Inhibition of protoporphyrinogen oxidase in Zea mays (maize) seedlings leaves etioplasts using protoporphyrinogen IX incubated for 30 min by fluorescence spectroscopy.

Assay [5] concerns Brassica rapa subsp. oleifera. In words: Herbicidal activity against Brassica rapa subsp. oleifera assessed as inhibition of fresh weed plant weight at 93.75 g/ha using pre-emergence treatment protocol. The class given is functional.
The test system of assay [6] is Brassica rapa subsp. oleifera. In words: Herbicidal activity against Brassica rapa subsp. oleifera assessed as inhibition of fresh weed plant weight at 45 g/ha using pre-emergence treatment protocol. The class given is functional.
For assay [7], the system named is Echinochloa crus-galli. In words: Herbicidal activity against Echinochloa crus-galli (barnyard grass) assessed as inhibition of fresh weed plant weight at 22.5 g/ha using pre-emergence treatment protocol. Format: functional. The essentials:
(§1)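 Test compounds made up as emulsions by dissolving in 100 µL N,N-dimethylformamide, then adding a little Tween 20 and water. For post-emergence, weed seedlings at one leaf and one stem were sprayed at the same rates as the pre-emergence test. Fresh weight was recorded 15 days after treatment and expressed as percent inhibition versus controls. All treatments were run in triplicate.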

In assay [8] the test system is Amaranthus retroflexus. In words: Herbicidal activity against Amaranthus retroflexus assessed as inhibition of fresh weed plant weight at 22.5 g/ha using pre-emergence treatment protocol. Format: functional.
The subject of assay [9] is Digitaria sanguinalis. In words: Herbicidal activity against Digitaria sanguinalis (hairy crabgrass) assessed as inhibition of fresh weed plant weight at 22.5 g/ha using pre-emergence treatment protocol. The class given is functional.
Assay [10] relates to Amaranthus retroflexus. In words: Herbicidal activity against Amaranthus retroflexus assessed as inhibition of fresh weed plant weight at 187.5 g/ha using pre-emergence treatment protocol. The class given is functional.
Assay [11] has as its system Digitaria sanguinalis. Kind of assay: Herbicidal activity against Digitaria sanguinalis (hairy crabgrass) assessed as inhibition of fresh weed plant weight at 187.5 g/ha using pre-emergence treatment protocol. The class given is functional.
Assay [12] has as its system Brassica rapa subsp. oleifera. Kind of assay: Herbicidal activity against Brassica rapa subsp. oleifera assessed as inhibition of fresh weed plant weight at 22.5 g/ha using pre-emergence treatment protocol. The class given is functional.
For assay [13], the system named is Digitaria sanguinalis. Kind of assay: Herbicidal activity against Digitaria sanguinalis (hairy crabgrass) assessed as inhibition of fresh weed plant weight at 93.75 g/ha using pre-emergence treatment protocol. The class given is functional.
The subject of assay [14] is Brassica rapa subsp. oleifera. Kind of assay: Herbicidal activity against Brassica rapa subsp. oleifera assessed as inhibition of fresh weed plant weight at 187.5 g/ha using pre-emergence treatment protocol. The class given is functional.
Assay [15] deals with Echinochloa crus-galli. Kind of assay: Herbicidal activity against Echinochloa crus-galli (barnyard grass) assessed as inhibition of fresh weed plant weight at 187.5 g/ha using pre-emergence treatment protocol. The class given is functional. The gist of the method: as §1
In assay [16] the test system is Digitaria sanguinalis. In words: Herbicidal activity against Digitaria sanguinalis (hairy crabgrass) assessed as inhibition of fresh weed plant weight at 45 g/ha using pre-emergence treatment protocol. Format: functional.
The subject of assay [17] is Echinochloa crus-galli. In words: Herbicidal activity against Echinochloa crus-galli (barnyard grass) assessed as inhibition of fresh weed plant weight at 45 g/ha using pre-emergence treatment protocol. Format: functional.

For `C#CCN1C(=O)COc2cc(F)c(N3C(=O)C4=C(CCCC4)C3=O)cc21` [FLUMIOXAZIN], the inhibition at 93.75 g/ha (in the assay with Echinochloa crus-galli [1]; with Amaranthus retroflexus [3]; in assay [5]; in the assay on Digitaria sanguinalis [13]) was 100% throughout. Further, the inhibition at 45 g/ha in the assay on Amaranthus retroflexus [2] was determined as 100%; in assay [6], 100%; in the assay with Digitaria sanguinalis [16], 100%; in the assay on Echinochloa crus-galli [17], 71.4%. In addition, the IC50 in assay [4] was 3.24 nM. Moreover, the inhibition at 22.5 g/ha in the assay on Echinochloa crus-galli [7] is 40.9%; in the assay on Amaranthus retroflexus [8] it was 100%; in the assay with Digitaria sanguinalis [9] it was 85.4%; in assay [12], 92.6%. For the same molecule, the inhibition at 187.5 g/ha (in the assay on Amaranthus retroflexus [10]; in the assay with Digitaria sanguinalis [11]; in assay [14]; in the assay on Echinochloa crus-galli [15]) was 100% throughout.

Usually inhibition stands for the change of the read-out against control, counted positive when it falls. As a reminder, the IC50 is the concentration needed to halve the response being measured. Lower therefore signals greater potency in that assay.
